Active and inactive are the calls of the source. The calls are words filed in the database; no cut-off is given here.
What was measured:
Human alphaherpesvirus 1 [1] = experiment: Antiviral activity against Herpes simplex virus 1 KOS infected in human HEL cells assessed as inhibition of viral plaque formation at 250 uM; type: functional, organism-based
Method in brief: (§1)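 Confluent host cell monolayers were inoculated with 100 CCID50 of virus in the presence of test compound at serial dilutions (250, 50, 10, … μM). Viral cytopathicity was scored once it reached completion in untreated virus-infected controls.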

Human alphaherpesvirus 2 = experiment: Antiviral activity against Herpes simplex virus 2 G infected in human HEL cells assessed as inhibition of viral plaque formation at 250 uM; type: functional, organism-based; conditions: strain G
Human alphaherpesvirus 1 [2] = experiment: Antiviral activity against thymidine kinase-deficient acv-resistant Herpes simplex virus 1 KOS infected in human HEL cells assessed as inhibition of viral plaque formation at 250 uM; type: functional, organism-based
Vaccinia virus = experiment: Antiviral activity against Vaccinia virus infected in human HEL cells assessed as inhibition of viral plaque formation at 250 uM; type: functional, organism-based; conditions: Orthopoxvirus vaccinia; method in brief: as §1
[3] = system: Vesicular stomatitis virus; experiment: Antiviral activity against Vesicular stomatitis virus infected in human HEL cells assessed as inhibition of viral plaque formation at 250 uM; type: functional, organism-based; method in brief: as §1
Human betaherpesvirus 5 [4] = experiment: Antiviral activity against Human cytomegalovirus AD169 infected in human HEL cells assessed as inhibition of viral plaque formation at 250 uM; type: functional, organism-based
Human betaherpesvirus 5 [5] = experiment: Antiviral activity against Human cytomegalovirus Davis infected in human HEL cells assessed as inhibition of viral plaque formation at 250 uM; type: functional, organism-based
Human alphaherpesvirus 3 [6] = experiment: Antiviral activity against thymidine kinase-positive Varicella Zoster virus Oka infected in human HEL cells assessed as inhibition of viral plaque formation at 250 uM; type: functional, cell-based; conditions: strain Oka vaccine
Human alphaherpesvirus 3 [7] = experiment: Antiviral activity against thymidine kinase-deficient Varicella Zoster virus 07/1 infected in human HEL cells assessed as inhibition of viral plaque formation at 250 uM; type: functional, organism-based
Human respirovirus 3 = experiment: Antiviral activity against Parainfluenza-3 virus infected in african green monkey Vero cells assessed as inhibition of viral plaque formation at 250 uM; type: functional, organism-based; method in brief: as §1
[8] = system: Mammalian orthoreovirus 1; experiment: Antiviral activity against Reovirus-1 infected in african green monkey Vero cells assessed as inhibition of viral plaque formation at 250 uM; type: functional, organism-based; method in brief: as §1
Sindbis virus = experiment: Antiviral activity against Sindbis virus infected in african green monkey Vero cells assessed as inhibition of viral plaque formation at 250 uM; type: functional, organism-based; method in brief: as §1
Coxsackievirus B4 [9] = experiment: Antiviral activity against Coxsackievirus B4 infected in african green monkey Vero cells assessed as inhibition of viral plaque formation at 250 uM; type: functional, organism-based; method in brief: as §1
Punta Toro virus = experiment: Antiviral activity against Punta Toro virus infected in african green monkey Vero cells assessed as inhibition of viral plaque formation at 250 uM; type: functional, organism-based
[10] = system: Vesicular stomatitis virus; experiment: Antiviral activity against Vesicular stomatitis virus infected in human Hela cells assessed as inhibition of viral plaque formation at 250 uM; type: functional, organism-based
Coxsackievirus B4 [11] = experiment: Antiviral activity against Coxsackievirus B4 infected in human HeLa cells assessed as inhibition of viral plaque formation at 250 uM; type: functional, organism-based; method in brief: as §1
[12] = system: Respiratory syncytial virus; experiment: Antiviral activity against Respiratory syncytial virus infected in human HeLa cells assessed as inhibition of viral plaque formation at 250 uM; type: functional, organism-based; method in brief: as §1
Felid alphaherpesvirus 1 = experiment: Antiviral activity against Felid herpesvirus 1 infected in CrFK cells assessed as inhibition of viral plaque formation at 250 uM; type: functional, organism-based; method in brief: as §1
Feline coronavirus = experiment: Antiviral activity against Feline coronavirus infected in CrFK cells assessed as inhibition of viral plaque formation at 250 uM; type: functional, organism-based; method in brief: as §1
[13] = system: Human immunodeficiency virus 2; experiment: Antiviral activity against Human immunodeficiency virus 2 infected in human CEM cells assessed as inhibition of virus-induced giant cell formation after 4 days by microscopic analysis; type: functional, organism-based; conditions: CCRF-CEM
Method in brief: (§2)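 CEM cells at about 3 × 10⁵ cells/cm³ were infected with 100 CCID50/mL of HIV-1(IIIB) or HIV-2(ROD), then seeded into wells holding test compound dilutions. After 4 days at 37 °C, virus-induced giant cell formation was scored microscopically.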

[14] = system: Human immunodeficiency virus 1; experiment: Antiviral activity against Human immunodeficiency virus 1 infected in human CEM cells assessed as inhibition of virus-induced giant cell formation after 4 days by microscopic analysis; type: functional, organism-based; conditions: CCRF-CEM; method in brief: as §2
HEL [15] = experiment: Cytotoxicity against human HEL cells assessed as change in cell morphology up to 100 uM; type: cell-based
Method in brief: (§3)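 Uninfected host-cell cultures were examined under the microscope. MCC was taken as the lowest compound concentration producing a detectable alteration of normal cell morphology, assessed at concentrations up to 100 μM.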

HeLa [16] = experiment: Cytotoxicity against human HeLa cells assessed as change in cell morphology up to 100 uM; type: cell-based; method in brief: as §3
Vero = experiment: Cytotoxicity against african green monkey Vero cells assessed as change in cell morphology up to 100 uM; type: cell-based; conditions: chlorocebus sabaeus; method in brief: as §3
MDCK = experiment: Cytotoxicity against MDCK cells assessed as change in cell morphology up to 100 uM; type: cell-based, Canis lupus familiaris; conditions: dog; method in brief: as §3
[17] = Cytotoxicity against CRFK cells assessed as change in cell morphology up to 100 uM; type: cell-based, Felis catus; conditions: cat; method in brief: as §3
HEL [18] = experiment: Cytotoxicity against human HEL cells 3 days by coulter counting; type: functional; conditions: 72 h
Method in brief: (§4)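 Cells were suspended at 300,000–500,000 cells/mL and added 1:1 to compound dilutions. Incubation was at 37 °C, 2 days for L1210 and 3 days for CEM, HeLa and HEL. Cells were counted with a Coulter counter. CC50 is the concentration inhibiting cell proliferation by 50%.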

HeLa [19] = experiment: Cytotoxicity against human HeLa cells 3 days by coulter counting; type: functional; conditions: 72 h; method in brief: as §4
CCRF-CEM = experiment: Cytotoxicity against human CEM cells 3 days by coulter counting; type: functional; conditions: 72 h; method in brief: as §4
L1210 = experiment: Cytotoxicity against mouse L1210 cells 2 days by coulter counting; type: functional; conditions: L1210, 48 h; method in brief: as §4

| Structure (SMILES) | Activity (Human alphaherpesvirus 1 [1]) | Activity (Human alphaherpesvirus 2) | Activity (Human alphaherpesvirus 1 [2]) | Activity (Vaccinia virus) | Activity [3] | Activity (Human betaherpesvirus 5 [4]) | Activity (Human betaherpesvirus 5 [5]) | Activity (Human alphaherpesvirus 3 [6]) | Activity (Human alphaherpesvirus 3 [7]) | Activity (Human respirovirus 3) | Activity [8] | Activity (Sindbis virus) | Activity (Coxsackievirus B4 [9]) | Activity (Punta Toro virus) | Activity [10] | Activity (Coxsackievirus B4 [11]) | Activity [12] | Activity (Felid alphaherpesvirus 1) | Activity (Feline coronavirus) | Activity [13] | further results |
| --- | --- | --- | --- | --- | --- | --- | --- | --- | --- | --- | --- | --- | --- | --- | --- | --- | --- | --- | --- | --- | --- |
| CCOP(=O)(OCC)[C@@H]1C[C@@H](n2cc(-c3ccccc3)nn2)ON1C (racemic) | inactive | inactive | inactive | inactive | inactive | inactive | inactive | inactive | inactive | inactive | inactive | inactive | inactive | inactive | inactive | inactive | inactive | inactive | inactive | inactive | Activity [14]: inactive; Activity (HEL [15]): Non-toxic; Activity (HeLa [16]): Non-toxic; Activity (Vero): Non-toxic; Activity (MDCK): Non-toxic; Activity [17]: Non-toxic; CC50 (HEL [18]): 40 µM; CC50 (HeLa [19]): > 250 µM; CC50 (CCRF-CEM): > 250 µM; CC50 (L1210): > 250 µM |
| CCOP(=O)(OCC)[C@@H]1C[C@@H](n2cc(Cn3cc(C)c(=O)[nH]c3=O)nn2)ON1C (relative stereo) | inactive | inactive | inactive | inactive | inactive | inactive | inactive | inactive | inactive | inactive | inactive | inactive | inactive | inactive | inactive | inactive | inactive | inactive | inactive | inactive | Activity [14]: inactive; CC50 (HEL [18]): > 100 µM; CC50 (HeLa [19]): > 250 µM; CC50 (CCRF-CEM): > 250 µM; CC50 (L1210): ≥ 250 µM |
| CCOP(=O)(OCC)[C@@H]1C[C@@H](n2cc(Cn3ccc(NC(C)=O)nc3=O)nn2)ON1C (relative stereo) | inactive | inactive | inactive | inactive | inactive | inactive | inactive | inactive | inactive | inactive | inactive | inactive | inactive | inactive | inactive | inactive | inactive | inactive | inactive | inactive | Activity [14]: inactive; CC50 (HEL [18]): > 100 µM; CC50 (HeLa [19]): > 250 µM; CC50 (CCRF-CEM): > 250 µM; CC50 (L1210): ≥ 250 µM |
| CCOP(=O)(OCC)[C@@H]1C[C@@H](n2cc(C(=O)OC)nn2)ON1C (relative stereo) | inactive | inactive | inactive | inactive | inactive | inactive | inactive | inactive | inactive | inactive | inactive | inactive | inactive | inactive | inactive | inactive | inactive | inactive | inactive | inactive | Activity [14]: inactive; CC50 (HEL [18]): > 100 µM; CC50 (HeLa [19]): > 250 µM; CC50 (CCRF-CEM): > 250 µM; CC50 (L1210): 191 µM |
| CCOP(=O)(OCC)[C@@H]1C[C@H](n2cc(Cn3ccc(NC(C)=O)nc3=O)nn2)ON1C (relative stereo) | inactive | inactive | inactive | inactive | inactive | inactive | inactive | inactive | inactive | inactive | inactive | inactive | inactive | inactive | inactive | inactive | inactive | inactive | inactive | inactive | Activity [14]: inactive; CC50 (HEL [18]): > 100 µM; CC50 (HeLa [19]): > 250 µM; CC50 (CCRF-CEM): > 250 µM; CC50 (L1210): > 250 µM |
| CCOP(=O)(OCC)[C@@H]1C[C@H](n2cc(Cn3cnc4c(N)ncnc43)nn2)ON1C (relative stereo) | inactive | inactive | inactive | inactive | inactive | inactive | inactive | inactive | inactive | inactive | inactive | inactive | inactive | inactive | inactive | inactive | inactive | inactive | inactive | inactive | Activity [14]: inactive; CC50 (HEL [18]): > 100 µM; CC50 (HeLa [19]): ≥ 250 µM; CC50 (CCRF-CEM): > 250 µM; CC50 (L1210): 147 µM |
| CCOP(=O)(OCC)[C@@H]1C[C@H](n2cc(C(=O)OC)nn2)ON1C (relative stereo) | inactive | inactive | inactive | inactive | inactive | inactive | inactive | inactive | inactive | inactive | inactive | inactive | inactive | inactive | inactive | inactive | inactive | inactive | inactive | inactive | Activity [14]: inactive; CC50 (HEL [18]): > 100 µM; CC50 (HeLa [19]): > 250 µM; CC50 (CCRF-CEM): > 250 µM; CC50 (L1210): 166 µM |

— ChEMBL document CHEMBL1926651, “Design, synthesis, antiviral and cytostatic evaluation of novel isoxazolidine nucleotide analogues with a 1,2,3-triazole linker” (Eur J Med Chem, 2012)
